Assay results taken from ChEMBL document CHEMBL4004837, “Synthesis and Characterization of Urofuranoic Acids: In Vivo Metabolism of 2-(2-Carboxyethyl)-4-methyl-5-propylfuran-3-carboxylic Acid (CMPF) and Effects on in Vitro Insulin Secretion” (J Med Chem, 2017).

Legend:
[1] = Half life in mouse at 1 mg/kg, iv; assay type: ADME, organism-based; details: in vivo
Outline: (§1)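 Mouse pharmacokinetics after single intravenous CMPF dosing at 1 or 3 mg/kg. Plasma exposure was followed over time to derive AUC, C0, terminal half-life, clearance and volume of distribution.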

[2] = Volume of distribution in mouse at 3 mg/kg, iv; assay type: ADME, organism-based; details: in vivo; outline: as §1
[3] = (§2) Drug metabolism in CD1 mouse adipose assessed as loss of C2 carboxyl during fragmentation at 6 mg/kg, ip dosed once daily for 3 days followed by dosing of 1:1 mixtures of 2-(2-Carboxyethyl)-4-methyl-5-(1-propyl-1-13C)furan-3-carboxylic Acid and test compound on day 4 and 5 measured 1 hr post dose on day 5 by HPLC-MS analysis; assay type: ADME, organism-based, Adipose tissue; details: in vivo
Outline: (§3)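 Mice received CMPF 6 mg/kg intraperitoneally for three days, then 1:1 labeled/unlabeled CMPF mixtures on days four and five. On day five they were euthanized 1 h post-dose, and plasma, adipose, muscle and liver were collected. Samples were analysed by HPLC-MS, with MS/MS of product ions. Metabolites were identified by the distinctive isotope patterns from the 1:1 label mixture.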

Liver [4] = assay: as §2, with “liver” for “adipose”; assay type: ADME, organism-based; details: in vivo; outline: as §3
Plasma [5] = assay: as §2, with “plasma” for “adipose”, “2-(2-(Carboxy-13C)ethyl)-4-methyl-5-propylfuran-3-carboxylic-2-13C” for “2-(2-Carboxyethyl)-4-methyl-5-(1-propyl-1-13C)furan-3-carboxylic”; assay type: ADME, organism-based; details: in vivo
Outline: (§4)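 CMPF given 6 mg/kg i.p. once daily for three days. On days four and five, 1:1 mixtures of stable-isotope-labelled and unlabelled CMPF were dosed. Mice were killed 1 h after the day-five dose. Plasma, adipose, muscle and liver were collected and analysed by HPLC-MS (MS/MS for product ions). Metabolites were identified by their distinctive isotope patterns from the labelled/unlabelled mixture.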

[6] = as §2, with “2-(2-(Carboxy-13C)ethyl)-4-methyl-5-propylfuran-3-carboxylic-2-13C” for “2-(2-Carboxyethyl)-4-methyl-5-(1-propyl-1-13C)furan-3-carboxylic”; assay type: ADME, organism-based, Adipose tissue; details: in vivo; outline: as §3
[7] = as §2, with “muscle” for “adipose”, “2-(2-(Carboxy-13C)ethyl)-4-methyl-5-propylfuran-3-carboxylic-2-13C” for “2-(2-Carboxyethyl)-4-methyl-5-(1-propyl-1-13C)furan-3-carboxylic”; assay type: ADME, organism-based, Muscle tissue; details: in vivo; outline: as §3
[8] = as §2, with “2-(2-Carboxyethyl)-4-methyl-5-propyl-(3-13C-furan)-3-13Ccarboxylate” for “2-(2-Carboxyethyl)-4-methyl-5-(1-propyl-1-13C)furan-3-carboxylic Acid”; assay type: ADME, organism-based, Adipose tissue; details: in vivo; outline: as §3
Liver [9] = assay: as §2, with “liver” for “adipose”, “2-(2-Carboxyethyl)-4-methyl-5-propyl-(3-13C-furan)-3-13Ccarboxylate” for “2-(2-Carboxyethyl)-4-methyl-5-(1-propyl-1-13C)furan-3-carboxylic Acid”; assay type: ADME, organism-based; details: in vivo; outline: as §3
CYP3A4 = CYP3A4 (Homo sapiens, UniProt P08684); assay: Inhibition of human microsomal CYP3A4 at 10 uM after 3 mins by single quad LC/MS analysis; assay type: ADME; details: microsomes
[10] = as §2, with “muscle” for “adipose”, “monoacylglycerol conjugate formation” for “loss of C2 carboxyl during fragmentation”; assay type: ADME, organism-based, Muscle tissue; details: in vivo; outline: as §3
Liver [11] = assay: as §2, with “liver” for “adipose”, “monoacylglycerol conjugate formation” for “loss of C2 carboxyl during fragmentation”; assay type: ADME, organism-based; details: in vivo; outline: as §3
[12] = as §2, with “muscle” for “adipose”, “diacylglycerol conjugate formation” for “loss of C2 carboxyl during fragmentation”; assay type: ADME, organism-based, Muscle tissue; details: in vivo; outline: as §3
Liver [13] = assay: as §2, with “liver” for “adipose”, “diacylglycerol conjugate formation” for “loss of C2 carboxyl during fragmentation”; assay type: ADME, organism-based; details: in vivo; outline: as §3
[14] = as §2, with “diacylglycerol conjugate formation” for “loss of C2 carboxyl during fragmentation”; assay type: ADME, organism-based, Adipose tissue; details: in vivo; outline: as §3
[15] = as §2, with “oxidative metabolites formation” for “loss of C2 carboxyl during fragmentation”; assay type: ADME, organism-based, Adipose tissue; details: in vivo; outline: as §3
[16] = (§5) Drug metabolism in CD1 mouse adipose assessed as glycerol conjugate formation at 6 mg/kg, ip dosed once daily for 3 days followed by dosing of 1:1 mixtures of 2-(2-(Carboxy-13C)ethyl)-4-methyl-5-propylfuran-3-carboxylic-2-13C Acid and test compound on day 4 and 5 measured 1 hr post dose on day 5 by HPLC-MS analysis; assay type: ADME, organism-based, Adipose tissue; details: in vivo; outline: as §3
Plasma [17] = assay: as §5, with “plasma” for “adipose”, “monoacylglycerol” for “glycerol”; assay type: ADME, organism-based; details: in vivo; outline: as §4
[18] = as §5, with “muscle” for “adipose”, “monoacylglycerol” for “glycerol”; assay type: ADME, organism-based, Muscle tissue; details: in vivo; outline: as §3
[19] = as §5, with “muscle” for “adipose”, “diacylglycerol” for “glycerol”; assay type: ADME, organism-based, Muscle tissue; details: in vivo; outline: as §3
[20] = (§6) Drug metabolism in CD1 mouse muscle assessed as glycerol conjugate formation at 6 mg/kg, ip dosed once daily for 3 days followed by dosing of 1:1 mixtures of 2-(2-Carboxyethyl)-4-methyl-5-propyl-(3-13C-furan)-3-13Ccarboxylateand test compound on day 4 and 5 measured 1 hr post dose on day 5 by HPLC-MS analysis; assay type: ADME, organism-based, Muscle tissue; details: in vivo; outline: as §3
[21] = as §6, with “adipose” for “muscle”, “monoacylglycerol” for “glycerol”; assay type: ADME, organism-based, Adipose tissue; details: in vivo; outline: as §3
Liver [22] = assay: as §6, with “liver” for “muscle”, “diacylglycerol” for “glycerol”; assay type: ADME, organism-based; details: in vivo; outline: as §3
[23] = as §6, with “adipose” for “muscle”, “diacylglycerol” for “glycerol”; assay type: ADME, organism-based, Adipose tissue; details: in vivo; outline: as §3
Liver [24] = assay: as §6, with “liver” for “muscle”, “oxidative metabolites” for “glycerol conjugate”; assay type: ADME, organism-based; details: in vivo; outline: as §3
[25] = Effect on insulin content in KCl-stimulated mouse pancreatic islet at 200 uM incubated for 24 hrs followed by KCl stimulation for 20 mins by HTRF assay; assay type: ADME, cell-based
Outline: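 Mouse islets treated with compounds at 200 µM. Insulin secretion was then measured under low- and high-glucose GSIS conditions and under KCl stimulation, and intracellular insulin content was measured. Mean of n = 4-5 experiments with SEM.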

[26] = Suppression of glucose stimulated insulin secretion in mouse pancreatic islet at 200 uM incubated for 24 hrs followed by glucose stimulation for 20 mins by HTRF assay relative to control

Sequence of CYP3A4 (P08684 whole entry, the tested form may be a part): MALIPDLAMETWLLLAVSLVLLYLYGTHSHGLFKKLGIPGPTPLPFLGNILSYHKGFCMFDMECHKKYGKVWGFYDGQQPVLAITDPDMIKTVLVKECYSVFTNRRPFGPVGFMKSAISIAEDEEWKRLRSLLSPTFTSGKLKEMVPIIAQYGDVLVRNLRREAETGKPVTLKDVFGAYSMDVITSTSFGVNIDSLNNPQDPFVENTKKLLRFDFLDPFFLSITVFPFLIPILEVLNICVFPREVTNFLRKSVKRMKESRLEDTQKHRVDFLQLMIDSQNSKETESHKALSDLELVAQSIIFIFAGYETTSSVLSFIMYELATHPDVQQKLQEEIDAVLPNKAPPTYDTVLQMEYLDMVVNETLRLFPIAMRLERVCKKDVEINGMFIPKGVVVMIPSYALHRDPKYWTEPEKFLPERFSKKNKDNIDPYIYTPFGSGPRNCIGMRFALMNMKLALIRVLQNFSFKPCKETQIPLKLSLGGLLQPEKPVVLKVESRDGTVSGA

In the case of `CCCc1oc(CCC(=O)O)c(C(=O)O)c1C`, the half-life [1] was 4.5 h, the Vd [2] was 0.2 L/kg and the Drug metabolism [3] was “Metabolite_Detected”. For the same molecule, the Drug metabolism (Liver [4]) was “Metabolite_Detected”, the Drug metabolism (Plasma [5]) was “Metabolite_Detected” and the Drug metabolism [6] was “Metabolite_Detected”. The Drug metabolism [7] was “Metabolite_Detected”, the Drug metabolism [8] was “Metabolite_Detected” and the Drug metabolism (Liver [9]) was “Metabolite_Detected”. The inhibition at 0.05 h, 10 µM (CYP3A4) was 0%, the Drug metabolism [10] was “Metabolite_Notdetected” and the Drug metabolism (Liver [11]) was “Metabolite_Notdetected”. The Drug metabolism [12] was “Metabolite_Notdetected”, the Drug metabolism (Liver [13]) was “Metabolite_Notdetected” and the Drug metabolism [14] was “Metabolite_Notdetected”. The Drug metabolism [15] was “Metabolite_Notdetected”, the Drug metabolism [16] was “Metabolite_Notdetected” and the Drug metabolism (Plasma [17]) was “Metabolite_Notdetected”. The Drug metabolism [18] was “Metabolite_Notdetected”, the Drug metabolism [19] was “Metabolite_Notdetected” and the Drug metabolism [20] was “Metabolite_Notdetected”. For the same molecule, the Drug metabolism [21] was “Metabolite_Notdetected”, the Drug metabolism (Liver [22]) was “Metabolite_Notdetected” and the Drug metabolism [23] was “Metabolite_Notdetected”. The Drug metabolism (Liver [24]) was “Metabolite_Notdetected”, the Activity [25] was “Non-Toxic” and the Activity [26] was “Toxic”.
